# Measurements gathered from unrelated publications.
# Lines come from different studies, so protocols differ.
Compound,target or system,test,setting,endpoint,value
CCCCOc1ccc(-c2cnc3c(n2)CCCC3)cc1,Haemonchus contortus,parasite motility,"72 h, larva",IC50,6.9 µM
O=C(Nc1ccccc1-c1ccc(F)c(F)c1)c1nccnc1C(F)(F)F,Penicillium digitatum,microbial growth,,EC50,> 100 µg/mL
CCCCCc1ccc(-c2cnc3c(n2)CCCC3)cc1,Haemonchus contortus,parasite motility,"72 h, larva",IC50,14.4 µM
Cc1ccc(C(CS(=O)(=O)c2ccccc2)=NNC2=NC(=O)C(=NNc3ccc([N+](=O)[O-])cc3)S2)cc1,SK-MEL-23,"cell growth or viability, MTT","6.3 µM, 48 h",viability,56.6%
Cc1ncc([N+](=O)[O-])n1CCO,Eggerthella lenta,"microbial growth, agar dilution",48 h,MIC,0.5 µg/mL
Cc1cccc2cc(CNCC3(N4CCCC4)COC3)cnc12,A 172,cell growth or viability,"30 µM, 48 h",viability,92.6%
C[C@@H](Oc1cc(-c2cnn(C3CCNCC3)c2)cnc1N)c1c(Cl)ccc(F)c1Cl,NCI-H2228,"cell growth or viability, MTT","5 µg/mL, 72 h",inhibition,85.2%
Cc1ccc(C(CS(=O)(=O)c2ccccc2)=NN=C2N=C(c3ccc(Br)cc3)CS2)cc1,SK-MEL-23,"cell growth or viability, MTT","6.3 µM, 48 h",viability,63.7%
CCCCOc1cccc(-c2cnc3c(n2)CCCC3)c1,Haemonchus contortus,parasite motility,"72 h, larva",IC50,17.7 µM
O=c1[nH]c(NCc2ccc(Cl)c(Cl)c2)nc2ncn(CCCCCN3CCOCC3)c12,Eggerthella lenta,"microbial growth, agar dilution",48 h,MIC,> 32 µg/mL
Cc1ccc(C(CS(=O)(=O)c2ccccc2)=NNC2=NC(=O)C(=NNc3ccccc3)S2)cc1,SK-MEL-23,"cell growth or viability, MTT","0.4 µM, 48 h",viability,50.5%
CCCCc1cccc(-c2cnc3c(n2)CCCC3)c1,Haemonchus contortus,parasite motility,"24 h, larva",IC50,32.4 µM
Cc1ccc(C(CS(=O)(=O)c2ccccc2)=NNc2nc(-c3ccc(OCCCCOc4ccc(-c5csc(NN=C(CS(=O)(=O)c6ccccc6)c6ccc(C)cc6)n5)cc4)cc3)cs2)cc1,SK-MEL-23,"cell growth or viability, MTT","100 µM, 48 h",viability,37.2%
Cc1cc(Nc2ncc(Cl)c(Nc3ccccc3S(=O)(=O)C(C)C)n2)c(OC(C)C)cc1C1CCNCC1,NCI-H2228,"cell growth or viability, MTT","0.2 µg/mL, 72 h",inhibition,70.9%
